99 compounds from ChEMBL document CHEMBL4513216, “Probing the Open Global Health Chemical Diversity Library for Multistage-Active Starting Points for Next-Generation Antimalarials” (ACS Infect Dis, 2020) can be followed below.

The data set is described as follows: Toxicity liver stage against HepG2, at 10uM. Type of data set: cell-based. Set-up: test concentration 10 uM, cell line HepG2-A16-CD81EGFP. The following applies: human, HepG2-A16-CD81EGFP cells; read-out: INHIBITION
The procedure, abridged: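 Uninfected HepG2-A16-CD81EGFP cells, 3 × 10^3 per well, 1536-well, plated on prespotted compound at 10 μM final, parasite-free screening media added to match infected plates; puromycin 10 μM positive, DMSO 0.5% negative; run in parallel with 48 h PbLuc assay at 37 °C, 5% CO2; viability by CellTiter-Glo luminescence, normalized to controls.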
Take `COc1cc(NC(=O)c2nc3ccccc3n(C)c2=O)cc(OC)c1`: the cytotoxicity at 10 µM came out at 7.67%.

For `CN1CCc2c(C#N)c(NCc3ccccc3)n3cnnc3c2C1`, the cytotoxicity at 10 µM worked out at 3.93%.

Take `CC(C)NC(=O)N1CCN(C(=O)N(C)C)CC2(CC(=O)N(C)C2)C1` (centres undefined): the cytotoxicity at 10 µM is -17.8%.

As for `COc1ccc2c(c1)C1(CCN(Cc3ccoc3)CC1)N(C)CC2`, the cytotoxicity at 10 µM is -8.04%.

For `CCCNC(=O)c1nn(CC)cc1Cl`, the cytotoxicity at 10 µM stood at 6.11%.

Consider `CCn1cc(NC(=O)CN2C(=O)CC(C)(C)c3ccccc32)cn1`, for which the cytotoxicity at 10 µM was -1.7%.

In the case of `O=C(c1ccnc(C2CCNCC2)c1)N1CCCC(CO)C1` (centres undefined), the cytotoxicity at 10 µM came out at 3.9%.

On to `Cc1nccn1[C@@H]1CC[C@@H](NC(=O)Cn2c(C)nc3ccccc32)[C@H]1O`, for which the cytotoxicity at 10 µM came out at 2.41%.

As to `Cc1nc(CC(=O)N2CCC(c3ccn4nccc4n3)CC2)cs1`, the cytotoxicity at 10 µM was -0.956%.

Consider `COc1cc(CN2CCCC[C@]3(C)NC(=O)CC[C@H]23)ccc1F`, for which the cytotoxicity at 10 µM was -2.32%.

In the case of `O=C(CC1CCCC1)N1CCC(c2noc(-c3ccccn3)n2)CC1`, the cytotoxicity at 10 µM was 5.05%.

Take `Cc1nc(CN2CCCC(c3nccs3)C2)cs1` (centres undefined): the cytotoxicity at 10 µM stood at 2.3%.

`CC(C(=O)NC1CC1)n1nc(-c2cccs2)cc(N)c1=O` (centres undefined): the cytotoxicity at 10 µM is 10.9%.

`CC(=O)N1CCC(C)(c2nc(C)no2)CC1`: the cytotoxicity at 10 µM is -1.55%.

In the case of `CC(C)N1CCC(c2nccnc2Nc2cnccn2)CC1`, the cytotoxicity at 10 µM was determined as 1.44%.

Turning to `CCc1nnc(Nc2cc(C)nc(C3CCN(c4ccncn4)C3)n2)s1` (centres undefined), the cytotoxicity at 10 µM is 4.38%.

With `COCC1CCN(c2cc(C3CN(C)CCO3)nc(C)n2)CC1` (centres undefined), the cytotoxicity at 10 µM turned out to be 4.71%.

For the compound `O=C(NC1CC1)c1cc(C2CC2)nc2onc(C3CCNCC3)c12`, the cytotoxicity at 10 µM stood at 7.16%.

Turning to `Cc1ccc(S(=O)(=O)Nc2ccc(C)c(C(=O)O)c2)s1`, the cytotoxicity at 10 µM was -1.51%.

`O=C(c1cc[nH]n1)N1CCc2cc(Br)sc2C1`: the cytotoxicity at 10 µM worked out at 7.01%.

As to `CCOc1cc(CNC(=O)NC2CC=CC2)ccc1OC(F)F`, the cytotoxicity at 10 µM is -42.4%.

Turning to `CCN(CC)CCn1cc(NC(=O)Nc2ccccc2OC)cn1`, the cytotoxicity at 10 µM turned out to be 12.7%.

In the case of `CCCc1cc(C(=O)N2CCCN(c3cccnn3)CC2)[nH]n1`, the cytotoxicity at 10 µM is -1.16%.

Take `CC(C)C(=O)Nc1cccc(CNC(=O)CSCc2ccccn2)c1`: the cytotoxicity at 10 µM is 9.65%.

As to `CCOc1ccccc1CN(C)C(C)c1nc(-c2cccnc2)no1` (centres undefined), the cytotoxicity at 10 µM is 7.84%.

In the case of `CC(=O)N1CCN(C(=O)NC(C)Cn2ccnc2)CC1` (centres undefined), the cytotoxicity at 10 µM is -1.05%.

Take `CC(C)N1CCC(NC(=O)NCc2cccnc2)C1` (centres undefined): the cytotoxicity at 10 µM was determined as 7.67%.

As to `CN(CCCOc1ccccc1)S(=O)(=O)c1cnn(C)c1`, the cytotoxicity at 10 µM was -6.7%.

As for `NC(=O)NC(=O)C(c1ccccc1)N1CCN(Cc2ccccc2)CC1` (centres undefined), the cytotoxicity at 10 µM is -5.68%.

For `COCCNC(=O)CCNc1cc(C)nc(-c2ccncc2)n1`, the cytotoxicity at 10 µM is -1.26%.

For `Cc1cc(CN2CCN(C(=O)C3(C#N)CCCCC3)CC2)on1`, the cytotoxicity at 10 µM came out at 4.81%.

As to `Cc1ccc(C(=O)N(CC2CCCO2)c2ccncc2)o1` (centres undefined), the cytotoxicity at 10 µM is -3.08%.

For the compound `COC(C)c1nc(CN2CCCNCC2)cs1` (centres undefined), the cytotoxicity at 10 µM was -3.78%.

As to `N#Cc1ccc(CNc2cccc(C(=O)N3CCOCC3)c2)cc1`, the cytotoxicity at 10 µM is -4.34%.

Turning to `CC(C)Cc1nc(CN2CCC(NC(=O)c3cccs3)CC2)no1`, the cytotoxicity at 10 µM was -2.56%.

On to `Cc1cc(CN2CCc3cncnc3C2)no1`, for which the cytotoxicity at 10 µM was 5.84%.

Consider `CN(CCc1ccccn1)C1CCCN(Cc2noc(C3CC3)n2)C1` (centres undefined), for which the cytotoxicity at 10 µM was found to be 11.6%.

With `CCCOc1cc(C)ccc1NC(=O)N(C)C`, the cytotoxicity at 10 µM was -4.59%.

Consider `CC(=O)N(Cc1ccsc1)c1ccccc1`, for which the cytotoxicity at 10 µM is -1.74%.

Consider `COCCS(=O)(=O)NC(C)c1ccccc1Cl` (centres undefined), for which the cytotoxicity at 10 µM was determined as 5.53%.

Turning to `COc1c(CNCc2cccnc2OC2CCCC2)c(C)nn1C`, the cytotoxicity at 10 µM is -2.01%.

For the compound `CN(CC(F)(F)F)C(=O)CN1CCC(c2cc3ccccc3[nH]2)CC1`, the cytotoxicity at 10 µM is 4.93%.

Consider `CSCc1cc(F)ccc1CNCc1ccncc1`, for which the cytotoxicity at 10 µM was -7.53%.

Turning to `CC(=O)N(C)c1nc(Cn2nnnc2C(C)(C)C)cs1`, the cytotoxicity at 10 µM was found to be 6.56%.

`CCOCCN1CCN(CC(O)c2ccc(C(F)(F)F)cc2)CC1` (centres undefined): the cytotoxicity at 10 µM was -16.6%.

Consider `CN(CCC(N)=O)Cc1cc(Br)cs1`, for which the cytotoxicity at 10 µM was -0.711%.

For `Fc1ccc(C(NCc2nnc(C3CC3)o2)C2CCC2)cc1` (centres undefined), the cytotoxicity at 10 µM was -48.1%.

As to `Cc1ccc(N2CCCC(NC(=O)Nc3cnn(C)c3)C2=O)cc1` (centres undefined), the cytotoxicity at 10 µM was -44%.

For `CS(=O)(=O)c1nnc(NC(=O)CCc2ccc(Cl)s2)[nH]1`, the cytotoxicity at 10 µM stood at 6.13%.

Take `O=C(NCCCN1CCN(c2ncccn2)CC1)NCC1CCOC1` (centres undefined): the cytotoxicity at 10 µM is -56.6%.

On to `N#Cc1cc(F)c(NCCc2ccc(F)cc2)c(F)c1`, for which the cytotoxicity at 10 µM was -60.3%.

As for `CC(C)N(C)CC(=O)NC1CCc2nccn2C1` (centres undefined), the cytotoxicity at 10 µM stood at 17.8%.

Turning to `COCC1CN(S(=O)(=O)c2ccccc2)Cc2ncnn2C1` (centres undefined), the cytotoxicity at 10 µM is -117%.

Regarding `CN(C)CC(=O)N1Cc2nnn(C)c2C(COCC2CC2)C1` (centres undefined), the cytotoxicity at 10 µM was -99.4%.

In the case of `Cc1cc(CN2CC[C@H]3C[C@H](C(=O)N(C)C)O[C@@H]3C2)no1`, the cytotoxicity at 10 µM is -5.53%.

`CCOCCn1c(=O)[nH]c2cc(C(=O)N(C)Cc3cnn(C)c3)ccc21`: the cytotoxicity at 10 µM turned out to be 2.81%.

In the case of `COc1ccc(CCC2CCCN(CC(=O)O)C2)cc1` (centres undefined), the cytotoxicity at 10 µM worked out at 3.38%.

With `COC(=O)c1cc(C)nc(N2CCN(Cc3ccn(C(C)C)c3)CC2)n1`, the cytotoxicity at 10 µM came out at 9.77%.

`CC(C)c1nnc2sc(CC3CN(C(C)C)CCO3)nn12` (centres undefined): the cytotoxicity at 10 µM is -13.8%.

For `CCc1n[nH]c(SCC(=O)N2CCc3[nH]nc(C4CCC4)c3C2)n1`, the cytotoxicity at 10 µM is -12.1%.

As for `Cc1cc(Cn2cc(C(C)Cc3ccc4c(c3)OCO4)nn2)n[nH]1` (centres undefined), the cytotoxicity at 10 µM was found to be 5.92%.

`CCn1ccnc1C1CCN(Cc2cccc(C)n2)CC1`: the cytotoxicity at 10 µM is -7.93%.

With `CCNc1ncc(CN2C[C@H](C3CC3)[C@@H](N)C2)cn1`, the cytotoxicity at 10 µM was -40%.

Take `Cc1cc(C(F)(F)F)cc(N2CCN(Cc3ccccc3)CC(O)C2)n1` (centres undefined): the cytotoxicity at 10 µM amounted to 0.165%.

In the case of `COCc1ncc(CN2C[C@@H](C(=O)O)[C@H](C(C)C)C2)cn1`, the cytotoxicity at 10 µM is -2.97%.

Take `Cc1cc(C)c2[nH]c(C(=O)NCCN3CCOC3=O)c(C)c2c1`: the cytotoxicity at 10 µM was -0.2%.

In the case of `Cc1ccc(C)c(CN2CCCn3nc(CNS(C)(=O)=O)cc3C2)c1`, the cytotoxicity at 10 µM is -4.64%.

As for `CN(C)CCN1CC(C(=O)NCc2cn3cccnc3n2)CC1=O` (centres undefined), the cytotoxicity at 10 µM is -4.29%.

Consider `CCOc1ccc2[nH]c(=O)c(CN3CCCCC3C)cc2c1` (centres undefined), for which the cytotoxicity at 10 µM is -0.895%.

As for `Cc1cc(C)n(-c2ccc(C(=O)NCC(CO)Cc3cccs3)cc2)n1` (centres undefined), the cytotoxicity at 10 µM is 6.64%.

Regarding `CCn1cc(CN2CCC(CNC(C)=O)CC2)cc1C#N`, the cytotoxicity at 10 µM is -6.21%.

As for `O=C(CSCC1CC1)N1CCCN(Cc2ccc(F)cc2)CC1`, the cytotoxicity at 10 µM came to 3.54%.

Regarding `O=C(CC1COCCN1)NCCc1noc(-c2ccccc2)n1` (centres undefined), the cytotoxicity at 10 µM was found to be 3.05%.

Regarding `CSc1ccc(-c2nc(CN3C[C@@H](C)NC[C@@H]3C)c(C)o2)cc1`, the cytotoxicity at 10 µM is -3.06%.

For the compound `CCNC(=O)[C@@H]1C[C@H](N)CN1C(=O)c1c[nH]c2ccccc12`, the cytotoxicity at 10 µM was -8.34%.

Regarding `CC1(C)CN(CCC(=O)NCc2cccc(Cl)c2)CC[C@]1(C)O`, the cytotoxicity at 10 µM was -3.45%.

Consider `COc1cccc(CN2CC3(CCNCC3)CCC2=O)c1OC`, for which the cytotoxicity at 10 µM turned out to be 6.39%.

Regarding `CSCCC(O)C(=O)N(C)Cc1cnn(-c2ccc(F)cc2)c1` (centres undefined), the cytotoxicity at 10 µM is -5.36%.

Regarding `Cc1ccc(C)c(OC(C)C(=O)NCc2cccnc2)c1` (centres undefined), the cytotoxicity at 10 µM came out at 2.13%.

For `Cc1nc(N2CCN(S(C)(=O)=O)CC2)cc(-n2cnc(C)c2C)n1`, the cytotoxicity at 10 µM is -5.83%.

For the compound `CCc1nn(C)c(Cl)c1CN1CCN(c2nc(C(N)=O)cs2)CC1`, the cytotoxicity at 10 µM was found to be 8.81%.

For the compound `Cc1ccc(C)c(OC(C)C(=O)NCCNc2cccnc2)c1` (centres undefined), the cytotoxicity at 10 µM stood at 1.32%.

`Cc1cc(C(=O)N2CCC(c3nccn3Cc3ccncc3)CC2)no1`: the cytotoxicity at 10 µM is -15.7%.

For `O=C(Cn1cccnc1=O)NC(Cc1cccs1)c1ccccn1` (centres undefined), the cytotoxicity at 10 µM is -2.03%.

With `Cc1ccc(NC2CCN(C(=O)CCc3ccncc3)CC2)nn1`, the cytotoxicity at 10 µM is -9.43%.

Regarding `CCOCC(O)CN1CCN(C(=O)c2ccc(C)nc2)CC1` (centres undefined), the cytotoxicity at 10 µM turned out to be 0.661%.

For `CCc1nc(CN(C)C2CCN(CC(=O)N(C)C)C2)no1` (centres undefined), the cytotoxicity at 10 µM is -16.7%.

As for `CC(O)CN1CCC(CNCc2cccc(Cl)c2)CC1` (centres undefined), the cytotoxicity at 10 µM was -23.8%.

In the case of `Cc1ccoc1C(=O)N1CCCC(CNS(C)(=O)=O)C1` (centres undefined), the cytotoxicity at 10 µM was -23.4%.

For the compound `Cc1nnc(NC(=O)NCc2cc(F)cc(F)c2)s1`, the cytotoxicity at 10 µM was -6.07%.

For `Cc1cnc2c(S(=O)(=O)NCC3CCN(C4CC4)C3)cccc2c1` (centres undefined), the cytotoxicity at 10 µM was -6.36%.

In the case of `CS(=O)(=O)NC1CCN(C(=O)NCCc2ccccc2F)CC1`, the cytotoxicity at 10 µM was -3.83%.

Take `CCn1ccnc1CN1CCCN(C(=O)c2cc(Cl)c[nH]2)CC1`: the cytotoxicity at 10 µM is -9.6%.

With `CCc1nc(CNCC2CCCN2c2cc(NC)ncn2)cs1` (centres undefined), the cytotoxicity at 10 µM was -9.11%.

For `CCNC(=O)Nc1ccc2c(ccn2CC(=O)N(CC)CC)c1`, the cytotoxicity at 10 µM is -0.421%.

As to `c1csc(-c2nc(CN3CCOC(Cn4cncn4)C3)co2)c1` (centres undefined), the cytotoxicity at 10 µM is -11.8%.

Consider `Cc1ccccc1-n1nc(C)c(CN(C)C(C)Cc2ccccn2)c1C` (centres undefined), for which the cytotoxicity at 10 µM amounted to 0.58%.

Consider `COCC1CN(Cc2ccoc2)Cc2nn(C)cc21` (centres undefined), for which the cytotoxicity at 10 µM is -81.7%.

For the compound `c1cncc(COC[C@@H]2CCC[C@@]23CNCCO3)c1`, the cytotoxicity at 10 µM is -106%.
